Data published in ChEMBL document CHEMBL3611989, “Discovery and characterization of aryl isonitriles as a new class of compounds versus methicillin- and vancomycin-resistant Staphylococcus aureus” (Eur J Med Chem, 2015).
Converted amounts (≈) assume the structure as drawn.

Experiments:
Staphylococcus aureus [1] = test: Bactericidal activity against methicillin-resistant Staphylococcus aureus USA300; assay type: functional
Staphylococcus aureus [2] = test: Antimicrobial activity against methicillin-sensitive Staphylococcus aureus NRS72 assessed as reduction in bacterial growth incubated for 18 to 20 hrs at 37 degC by broth microdilution method; assay type: functional
Method in brief: (§1)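 Modified CLSI broth microdilution. Bacterial suspension of about 1 × 10^5 CFU/mL in tryptic soy broth. Each agent was added in triplicate to the first row and serially diluted down the plate. Plates were incubated at 37 °C for 18-20 h. MIC was read as the lowest concentration with no visible growth.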

Staphylococcus aureus [3] = test: Antimicrobial activity against methicillin-resistant Staphylococcus aureus USA100 assessed as reduction in bacterial growth incubated for 18 to 20 hrs at 37 degC by broth microdilution method; assay type: functional; method in brief: as §1
Staphylococcus aureus [4] = test: Antimicrobial activity against methicillin-resistant Staphylococcus aureus USA200 assessed as reduction in bacterial growth incubated for 18 to 20 hrs at 37 degC by broth microdilution method; assay type: functional; method in brief: as §1
Staphylococcus aureus [5] = test: Antimicrobial activity against methicillin-resistant Staphylococcus aureus USA300 assessed as reduction in bacterial growth incubated for 18 to 20 hrs at 37 degC by broth microdilution method; assay type: functional; method in brief: as §1
Staphylococcus aureus [6] = test: Antimicrobial activity against methicillin-resistant Staphylococcus aureus USA500 assessed as reduction in bacterial growth incubated for 18 to 20 hrs at 37 degC by broth microdilution method; assay type: functional; method in brief: as §1
Staphylococcus aureus [7] = test: Antimicrobial activity against methicillin-resistant Staphylococcus aureus USA700 assessed as reduction in bacterial growth incubated for 18 to 20 hrs at 37 degC by broth microdilution method; assay type: functional; method in brief: as §1
Staphylococcus aureus [8] = test: Antimicrobial activity against methicillin-resistant Staphylococcus aureus NRS119 assessed as reduction in bacterial growth incubated for 18 to 20 hrs at 37 degC by broth microdilution method; assay type: functional; method in brief: as §1
Staphylococcus aureus [9] = test: Antimicrobial activity against vancomycin-intermediate-resistant Staphylococcus aureus NRS1 assessed as reduction in bacterial growth incubated for 18 to 20 hrs at 37 degC by broth microdilution method; assay type: functional; method in brief: as §1
Staphylococcus aureus [10] = test: Antimicrobial activity against vancomycin-resistant Staphylococcus aureus VRS2 assessed as reduction in bacterial growth incubated for 18 to 20 hrs at 37 degC by broth microdilution method; assay type: functional; method in brief: as §1
J774 [11] = test: Cytotoxicity against mouse J774 cells assessed as reduction in cell viability at 32 uM incubated for 2 hrs by MTS assay; assay type: cell-based; conditions: j774, 2 h
Method in brief: (§2)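 Murine J774 macrophages grown in DMEM with 10% FBS at 37 °C, 5% CO2. Compounds were tested in triplicate at 16, 32, 64 and 128 μM for 2 h, with DMSO-matched vehicle controls. MTS reagent was then added and absorbance read at OD490. Viability is given as percent of DMSO-treated cells (mean of triplicate ± standard deviation), compared by paired t-test (P < 0.05).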

J774 [12] = test: Cytotoxicity against mouse J774 cells assessed as reduction in cell viability at 64 uM incubated for 2 hrs by MTS assay; assay type: cell-based; conditions: j774, 2 h; method in brief: as §2
J774 [13] = assay type: cell-based; conditions: mouse, j774, 2 h, 128 µM
[14] = Metabolic stability in human liver microsomes assessed as compound remaining incubated for 60 mins in presence of NADPH; assay type: ADME; conditions: read-out: Stability
[15] = Metabolic stability in human liver microsomes assessed as compound remaining incubated for 60 mins in absence of NADPH; assay type: ADME; conditions: read-out: Stability
J774 [16] = test: Cytotoxicity against mouse J774 cells assessed as reduction in cell viability up to 64 uM incubated for 2 hrs by MTS assay; assay type: cell-based; conditions: j774, 2 h; method in brief: as §2
[17] = Selectivity index, ratio of cytotoxicity against mouse J774 cells by MTS assay to MIC for methicillin-resistant Staphylococcus aureus; assay type: toxicity, cell-based; conditions: read-out: Selectivity Index
[18] = Kinetic solubility of the compound in PBS; assay type: physicochemical; conditions: read-out: Kinetic_solubility

Structure (SMILES): [C-]#[N+]c1ccccc1/C=C(\CC)c1ccccc1
- MBC (Staphylococcus aureus [1]): > 128 µM
- MIC (Staphylococcus aureus [2]): 8 µM (≈ 1.87 µg/mL)
- MIC (Staphylococcus aureus [3]): 8 µM (≈ 1.87 µg/mL)
- MIC (Staphylococcus aureus [4]): 16 µM (≈ 3.73 µg/mL)
- MIC (Staphylococcus aureus [5]): 32 µM (≈ 7.47 µg/mL)
- MIC (Staphylococcus aureus [6]): 32 µM (≈ 7.47 µg/mL)
- MIC (Staphylococcus aureus [7]): 8 µM (≈ 1.87 µg/mL)
- MIC (Staphylococcus aureus [8]): 64 µM (≈ 14.9 µg/mL)
- MIC (Staphylococcus aureus [9]): 8 µM (≈ 1.87 µg/mL)
- MIC (Staphylococcus aureus [10]): 32 µM (≈ 7.47 µg/mL)
- Activity (J774 [11]): Non-toxic
- Activity (J774 [12]): Non-toxic
- Activity (J774 [13]): Non-toxic

Structure (SMILES): [C-]#[N+]c1ccccc1/C=C/c1ccccc1
- remaining at 1 h [14]: 24%
- remaining at 1 h [15]: 51%
- MIC (Staphylococcus aureus [3]): 2 µM (≈ 0.411 µg/mL)
- MIC (Staphylococcus aureus [4]): 4 µM (≈ 0.821 µg/mL)
- MIC (Staphylococcus aureus [5]): 4 µM (≈ 0.821 µg/mL)
- MIC (Staphylococcus aureus [6]): 32 µM (≈ 6.57 µg/mL)
- MIC (Staphylococcus aureus [7]): 4 µM (≈ 0.821 µg/mL)
- MIC (Staphylococcus aureus [8]): 4 µM (≈ 0.821 µg/mL)
- MIC (Staphylococcus aureus [9]): 2 µM (≈ 0.411 µg/mL)
- MIC (Staphylococcus aureus [10]): 32 µM (≈ 6.57 µg/mL)
- Activity (J774 [16]): Non-toxic
- Activity (J774 [11]): Non-toxic
- Activity (J774 [12]): Non-toxic
- Activity (J774 [13]): Toxic
- selectivity ratio [17]: 16
- solubility kinetic [18]: 15.6 µM (≈ 3.2 µg/mL)

Structure (SMILES): [C-]#[N+]c1ccccc1/C=C/c1ccc(OC)cc1
- MIC (Staphylococcus aureus [2]): 4 µM (≈ 0.941 µg/mL)
- MIC (Staphylococcus aureus [3]): 8 µM (≈ 1.88 µg/mL)
- MIC (Staphylococcus aureus [4]): 2 µM (≈ 0.471 µg/mL)
- MIC (Staphylococcus aureus [5]): 16 µM (≈ 3.76 µg/mL)
- MIC (Staphylococcus aureus [6]): > 128 µM
- MIC (Staphylococcus aureus [7]): 8 µM (≈ 1.88 µg/mL)
- MIC (Staphylococcus aureus [8]): 32 µM (≈ 7.53 µg/mL)
- MIC (Staphylococcus aureus [9]): 4 µM (≈ 0.941 µg/mL)
- MIC (Staphylococcus aureus [10]): 32 µM (≈ 7.53 µg/mL)
- Activity (J774 [11]): Non-toxic
- Activity (J774 [12]): Non-toxic
- Activity (J774 [13]): Toxic

Structure (SMILES): [C-]#[N+]c1ccccc1/C=C/c1cccc(OC)c1
- MIC (Staphylococcus aureus [2]): 8 µM (≈ 1.88 µg/mL)
- MIC (Staphylococcus aureus [3]): 8 µM (≈ 1.88 µg/mL)
- MIC (Staphylococcus aureus [4]): 4 µM (≈ 0.941 µg/mL)
- MIC (Staphylococcus aureus [5]): 16 µM (≈ 3.76 µg/mL)
- MIC (Staphylococcus aureus [6]): 32 µM (≈ 7.53 µg/mL)
- MIC (Staphylococcus aureus [7]): 16 µM (≈ 3.76 µg/mL)
- MIC (Staphylococcus aureus [8]): 32 µM (≈ 7.53 µg/mL)
- MIC (Staphylococcus aureus [9]): 4 µM (≈ 0.941 µg/mL)
- MIC (Staphylococcus aureus [10]): 32 µM (≈ 7.53 µg/mL)
- Activity (J774 [11]): Non-toxic
- Activity (J774 [12]): Non-toxic
- Activity (J774 [13]): Non-toxic

Structure (SMILES): [C-]#[N+]c1ccccc1/C=C/c1ccccc1OC
- MIC (Staphylococcus aureus [2]): 8 µM (≈ 1.88 µg/mL)
- MIC (Staphylococcus aureus [3]): 8 µM (≈ 1.88 µg/mL)
- MIC (Staphylococcus aureus [4]): 8 µM (≈ 1.88 µg/mL)
- MIC (Staphylococcus aureus [5]): 8 µM (≈ 1.88 µg/mL)
- MIC (Staphylococcus aureus [6]): 8 µM (≈ 1.88 µg/mL)
- MIC (Staphylococcus aureus [7]): 8 µM (≈ 1.88 µg/mL)
- MIC (Staphylococcus aureus [8]): 16 µM (≈ 3.76 µg/mL)
- MIC (Staphylococcus aureus [9]): 4 µM (≈ 0.941 µg/mL)
- MIC (Staphylococcus aureus [10]): 16 µM (≈ 3.76 µg/mL)
- Activity (J774 [11]): Non-toxic
- Activity (J774 [12]): Non-toxic
- Activity (J774 [13]): Toxic

Structure (SMILES): [C-]#[N+]c1ccccc1/C=C/c1ccc(F)cc1
- MIC (Staphylococcus aureus [2]): 4 µM (≈ 0.893 µg/mL)
- MIC (Staphylococcus aureus [3]): 8 µM (≈ 1.79 µg/mL)
- MIC (Staphylococcus aureus [4]): 2 µM (≈ 0.446 µg/mL)
- MIC (Staphylococcus aureus [5]): 8 µM (≈ 1.79 µg/mL)
- MIC (Staphylococcus aureus [6]): 16 µM (≈ 3.57 µg/mL)
- MIC (Staphylococcus aureus [7]): 8 µM (≈ 1.79 µg/mL)
- MIC (Staphylococcus aureus [8]): 16 µM (≈ 3.57 µg/mL)
- MIC (Staphylococcus aureus [9]): 4 µM (≈ 0.893 µg/mL)
- MIC (Staphylococcus aureus [10]): 32 µM (≈ 7.14 µg/mL)
- Activity (J774 [11]): Non-toxic
- Activity (J774 [12]): Non-toxic
- Activity (J774 [13]): Toxic

Structure (SMILES): [C-]#[N+]c1ccccc1/C=C/c1ccccc1F
- MIC (Staphylococcus aureus [2]): 4 µM (≈ 0.893 µg/mL)
- MIC (Staphylococcus aureus [3]): 8 µM (≈ 1.79 µg/mL)
- MIC (Staphylococcus aureus [4]): 2 µM (≈ 0.446 µg/mL)
- MIC (Staphylococcus aureus [5]): 16 µM (≈ 3.57 µg/mL)
- MIC (Staphylococcus aureus [6]): 16 µM (≈ 3.57 µg/mL)
- MIC (Staphylococcus aureus [7]): 8 µM (≈ 1.79 µg/mL)
- MIC (Staphylococcus aureus [8]): 32 µM (≈ 7.14 µg/mL)
- MIC (Staphylococcus aureus [9]): 4 µM (≈ 0.893 µg/mL)
- MIC (Staphylococcus aureus [10]): 32 µM (≈ 7.14 µg/mL)
- Activity (J774 [11]): Non-toxic
- Activity (J774 [12]): Non-toxic
- Activity (J774 [13]): Toxic

Structure (SMILES): CC/C(=C\c1ccccc1)c1ccccc1
- MIC (Staphylococcus aureus [2]): > 128 µM
- MIC (Staphylococcus aureus [3]): > 128 µM
- MIC (Staphylococcus aureus [4]): > 128 µM
- MIC (Staphylococcus aureus [5]): > 128 µM
- MIC (Staphylococcus aureus [6]): > 128 µM
- MIC (Staphylococcus aureus [7]): > 128 µM
- MIC (Staphylococcus aureus [8]): > 128 µM
- MIC (Staphylococcus aureus [9]): > 128 µM
- MIC (Staphylococcus aureus [10]): > 128 µM
- Activity (J774 [16]): Non-toxic
- Activity (J774 [11]): Non-toxic
- Activity (J774 [12]): Non-toxic
- Activity (J774 [13]): Toxic

Structure (SMILES): CC(=O)CC(c1ccccc1)c1c(O)c2ccccc2oc1=O (centres undefined) [WARFARIN]
- remaining at 1 h [14]: 93%
- remaining at 1 h [15]: 94%
